The results in this text go back to publication PMC4980839 (Archiv der Pharmazie, 2010).

SMILES strings stand for the structures. Like-named read-outs stand apart in the source and are kept apart here. Where only a bound is given, the exact number is not on record here.

What all share (format): biochemical
Assay [1] addresses human PDE5 (Homo sapiens, UniProt O76074). As to the kind of experiment: PDE5 inhibition, IMAP fluorescence polarization phosphodiesterase assay. Conditions: for inhibition at 50 µM: read-out: % cGMP inhibition (50 μM). For orientation: Polarisation of emitted light reports the rotation of a fluorescent probe.
Assay [2] addresses PDE3B (Homo sapiens, UniProt Q13370). As to the kind of experiment: PDE3B inhibition. Summed up:
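Reaction started with a substrate solution of 50 nM TAMRA-cGMP and/or Fl-cAMP. Run 60 min at room temperature, stopped with IMAP binding solution. Hydrolysis read as fluorescence polarization (TAMRA 530–590 nm).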

Assay [3] concerns the target PDE4B (Homo sapiens, UniProt Q07343). As to the kind of experiment: PDE4B inhibition.
Assay [4] addresses PDE11A (Homo sapiens, UniProt Q9HCR9). As to the kind of experiment: PDE11A inhibition.
[5] abbreviates: read-out: IC50 PDE3B cGMP, cGMP as substrate.

Chain of PDE3B (Q13370 592-1112 limits assumed): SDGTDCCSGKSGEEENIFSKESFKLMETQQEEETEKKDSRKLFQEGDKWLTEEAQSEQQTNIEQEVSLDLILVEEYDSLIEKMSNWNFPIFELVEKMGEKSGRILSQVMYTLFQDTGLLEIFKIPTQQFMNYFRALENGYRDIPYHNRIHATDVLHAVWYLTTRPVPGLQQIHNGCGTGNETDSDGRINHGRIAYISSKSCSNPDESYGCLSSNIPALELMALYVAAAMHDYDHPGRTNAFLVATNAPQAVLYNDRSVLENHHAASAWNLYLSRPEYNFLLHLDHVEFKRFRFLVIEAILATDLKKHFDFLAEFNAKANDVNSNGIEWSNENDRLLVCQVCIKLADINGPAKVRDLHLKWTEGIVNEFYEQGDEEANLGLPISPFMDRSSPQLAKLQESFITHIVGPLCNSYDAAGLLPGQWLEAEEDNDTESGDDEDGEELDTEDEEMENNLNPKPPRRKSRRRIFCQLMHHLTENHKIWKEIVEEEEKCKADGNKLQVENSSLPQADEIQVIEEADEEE
Chain of PDE11A (Q9HCR9 whole entry): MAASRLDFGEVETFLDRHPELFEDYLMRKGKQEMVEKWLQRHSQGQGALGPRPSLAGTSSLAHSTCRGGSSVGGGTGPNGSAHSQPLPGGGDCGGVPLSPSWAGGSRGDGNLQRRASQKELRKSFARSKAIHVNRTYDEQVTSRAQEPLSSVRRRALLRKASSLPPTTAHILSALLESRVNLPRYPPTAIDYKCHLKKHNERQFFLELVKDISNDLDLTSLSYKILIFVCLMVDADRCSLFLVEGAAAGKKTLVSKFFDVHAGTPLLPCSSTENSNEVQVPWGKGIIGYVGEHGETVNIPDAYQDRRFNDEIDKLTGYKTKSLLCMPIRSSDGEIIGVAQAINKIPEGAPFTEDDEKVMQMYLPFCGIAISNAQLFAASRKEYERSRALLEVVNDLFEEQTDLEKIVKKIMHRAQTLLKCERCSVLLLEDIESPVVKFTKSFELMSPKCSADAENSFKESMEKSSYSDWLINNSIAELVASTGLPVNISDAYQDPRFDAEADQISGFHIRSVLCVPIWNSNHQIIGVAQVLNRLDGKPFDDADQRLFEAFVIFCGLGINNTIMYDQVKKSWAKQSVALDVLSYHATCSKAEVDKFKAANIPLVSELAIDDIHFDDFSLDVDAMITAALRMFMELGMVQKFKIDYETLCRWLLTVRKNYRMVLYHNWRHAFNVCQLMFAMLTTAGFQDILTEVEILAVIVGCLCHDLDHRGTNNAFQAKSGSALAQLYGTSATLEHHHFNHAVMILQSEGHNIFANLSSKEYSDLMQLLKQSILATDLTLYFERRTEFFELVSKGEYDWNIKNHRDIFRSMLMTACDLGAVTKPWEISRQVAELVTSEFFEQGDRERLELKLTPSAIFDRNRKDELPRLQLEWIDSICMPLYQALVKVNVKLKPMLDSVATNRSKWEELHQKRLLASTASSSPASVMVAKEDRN
Chain of PDE4B (Q07343 whole entry): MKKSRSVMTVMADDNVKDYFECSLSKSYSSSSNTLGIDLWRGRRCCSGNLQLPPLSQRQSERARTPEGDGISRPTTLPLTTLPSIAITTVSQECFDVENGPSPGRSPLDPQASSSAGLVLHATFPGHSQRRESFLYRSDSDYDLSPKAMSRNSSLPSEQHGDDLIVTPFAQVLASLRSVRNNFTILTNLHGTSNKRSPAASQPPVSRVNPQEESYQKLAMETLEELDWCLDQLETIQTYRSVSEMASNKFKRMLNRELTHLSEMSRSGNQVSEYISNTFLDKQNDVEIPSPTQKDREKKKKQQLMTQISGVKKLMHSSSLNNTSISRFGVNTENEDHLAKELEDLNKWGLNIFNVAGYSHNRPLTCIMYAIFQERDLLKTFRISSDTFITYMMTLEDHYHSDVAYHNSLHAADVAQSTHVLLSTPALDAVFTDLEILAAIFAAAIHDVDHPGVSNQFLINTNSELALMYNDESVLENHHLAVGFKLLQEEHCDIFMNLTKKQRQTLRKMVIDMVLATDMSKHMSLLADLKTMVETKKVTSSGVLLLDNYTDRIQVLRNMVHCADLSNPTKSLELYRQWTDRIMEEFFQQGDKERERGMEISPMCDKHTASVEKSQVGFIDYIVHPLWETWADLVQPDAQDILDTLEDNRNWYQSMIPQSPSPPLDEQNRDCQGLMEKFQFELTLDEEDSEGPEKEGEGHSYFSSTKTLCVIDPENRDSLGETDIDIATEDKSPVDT

As usually defined, the inhibition is the change of the read-out against control, counted positive when it falls. Turning to `CC(C)(C)N1CC(=O)N2[C@@H](c3ccc(Cl)cc3)c3[nH]c4ccccc4c3C[C@@H]2C1=O` [XXVI, (6S,12aR)-2-tert-Butyl-6-(4-chlorophenyl)-2,3,6,7,12,12a-hexahydropyrazino[1’,2’:1,6]pyrido[3,4-b]indole-1,4-dione], the inhibition at 50 µM in assay [1] came to 10%.

Turning to `COC(=O)[C@H]1Cc2c([nH]c3ccccc23)[C@H](c2ccc(Cl)cc2)N1` [II, Methyl (1S,3R)-1-(4-chlorophenyl)-2,3,4,9-tetrahydro-1H-β-carboline-3-carboxylate], the inhibition at 50 µM in assay [1] was found to be 4%.

What is called IC50 is the concentration that gives 50% inhibition. Regarding `CC(C)(C)N1C(=O)[C@H]2Cc3c([nH]c4ccccc34)[C@@H](c3ccc(Cl)cc3)N2C1=O` [IX, (5R,11aR)-2-tert-Butyl-5-(4-chlorophenyl)-5,6,11,11a-tetrahydro-1H-imidazo[1’,5’:1,6]pyrido[3,4-b]indole-1,3(2H)-dione], in assay [1], the IC50 amounted to 600 nM and the inhibition at 50 µM came to 100%.

For `CC(C)(C)N1C(=O)[C@@H]2Cc3c([nH]c4ccccc34)[C@@H](c3ccc(Cl)cc3)N2C1=O` [XII, (5R,11aS)-2-tert-Butyl-5-(4-chlorophenyl)-5,6,11,11a-tetrahydro-1H-imidazo[1’,5’:1,6]pyrido[3,4-b]indole-1,3(2H)-dione], in assay [1], the half-inhibitory concentration (IC50) was over 10000 nM and the inhibition at 50 µM was 83%.

Regarding `CCN1CC(=O)N2[C@H](c3ccc(Cl)cc3)c3[nH]c4ccccc4c3C[C@@H]2C1=O` [XXI, (6R,12aR)-2-Ethyl-6-(4-chlorophenyl)-2,3,6,7,12,12a-hexahydropyrazino[1’,2’:1,6]pyrido[3,4-b]indole-1,4-dione], the half-inhibitory concentration (IC50) is over 50 µM in assay [2]; over 50 µM in assay [2] (setting [5]); 3 nM in assay [1] (read-out: IC50 PDE5A, Table 5 PDE panel); over 50 µM in assay [3]; 706 nM in assay [4] (IC50 PDE11A cAMP, cAMP as substrate); 157 nM in assay [4] (IC50 PDE11A cGMP, cGMP as substrate). The “potency compared with tadalafil” value in assay [1] (PDE5 IC50 relative to tadalafil) is “two-fold”. In addition, the inhibition at 50 µM in assay [1] was found to be 102%. Also, the “Selectivity index IC50 (PDE11/PDE5) cGMP/cGMP” value in assay [4] (PDE11A with cGMP versus PDE5 with cGMP) amounted to 52.3.

In the case of `CCN1C(=O)[C@@H]2Cc3c([nH]c4ccccc34)[C@@H](c3ccc(Cl)cc3)N2C1=O` [VIII, (5R,11aS)-2-Ethyl-5-(4-chlorophenyl)-5,6,11,11a-tetrahydro-1H-imidazo[1’,5’:1,6]pyrido[3,4-b]indole-1,3(2H)-dione], in assay [1], the inhibition at 50 µM is 102%.

As for `O=C1[C@H]2Cc3c([nH]c4ccccc34)[C@H](c3ccc(Cl)cc3)N2C(=O)N1c1ccc(Cl)cc1` [XIV, (5S,11aR)-2,5-Bis(4-chlorophenyl)-5,6,11,11a-tetrahydro-1H-imidazo[1’,5’:1,6]pyrido[3,4-b]indole-1,3(2H)-dione], the inhibition at 50 µM in assay [1] turned out to be 29%.

With `CC(C)(C)N1CC(=O)N2[C@@H](c3ccc(Cl)cc3)c3[nH]c4ccccc4c3C[C@H]2C1=O` [XXVII, (6S,12aS)-2-tert-Butyl-6-(4-chlorophenyl)-2,3,6,7,12,12a-hexahydropyrazino[1’,2’:1,6]pyrido[3,4-b]indole-1,4-dione], in assay [1], the inhibition at 50 µM was determined as 42%.

On to `COC(=O)[C@H]1Cc2c([nH]c3ccccc23)[C@@H](c2ccc(Cl)cc2)N1` [I, Methyl (1R,3R)-1-(4 chlorophenyl)-2,3,4,9-tetrahydro-1H-β-carboline-3-carboxylate], for which the inhibition at 50 µM in assay [1] was 35%.

On to `COC(=O)[C@H]1Cc2c([nH]c3ccccc23)[C@@H](c2ccc(Cl)cc2)N1C(=O)CCl` [XVII, Methyl (1R,3R)-1-(4-chlorophenyl)-2-(chloroacetyl)-2,3,4,9-tetrahydro-1H-β-carboline-3-carboxylate], for which, in assay [1], the inhibition at 50 µM turned out to be 25%.

As for `CCN1CC(=O)N2[C@@H](c3ccc(Cl)cc3)c3[nH]c4ccccc4c3C[C@H]2C1=O` [XXIII, (6S,12aS)-2-Ethyl-6-(4-chlorophenyl)-2,3,6,7,12,12a-hexahydropyrazino[1’,2’:1,6]pyrido[3,4-b]indole-1,4-dione], the inhibition at 50 µM in assay [1] is 45%.

As for `CN1CC(=O)N2[C@H](c3ccc4c(c3)OCO4)c3[nH]c4ccccc4c3C[C@@H]2C1=O` [Tadalafil, reference compound], the half-inhibitory concentration (IC50) in assay [2] and in assay [2] (setting [5]) was over 50 µM throughout.

`CCN1CC(=O)N2[C@@H](c3ccc(Cl)cc3)c3[nH]c4ccccc4c3C[C@@H]2C1=O` [XXII, (6S,12aR)-2-Ethyl-6-(4-chlorophenyl)-2,3,6,7,12,12a-hexahydropyrazino[1’,2’:1,6]pyrido[3,4-b]indole-1,4-dione]: in assay [1], the IC50 turned out to be 1720 nM and the inhibition at 50 µM amounted to 80%.

As to `O=C1[C@H]2Cc3c([nH]c4ccccc34)[C@@H](c3ccc(Cl)cc3)N2C(=O)N1c1ccc(Cl)cc1` [XIII, (5R,11aR)-2,5-Bis(4-chlorophenyl)-5,6,11,11a-tetrahydro-1H-imidazo[1’,5’:1,6]pyrido[3,4-b]indole-1,3(2H)-dione], the inhibition at 50 µM in assay [1] was found to be 22%.

As to `CCN1CC(=O)N2[C@H](c3ccc(Cl)cc3)c3[nH]c4ccccc4c3C[C@H]2C1=O` [XXIV, (6R,12aS)-2-Ethyl-6-(4-chlorophenyl)-2,3,6,7,12,12a-hexahydropyrazino[1’,2’:1,6]pyrido[3,4-b]indole-1,4-dione], in assay [1], the 50% inhibitory concentration (IC50) amounted to 1200 nM and the inhibition at 50 µM is 87%.

For the molecule `O=C1[C@@H]2Cc3c([nH]c4ccccc34)[C@H](c3ccc(Cl)cc3)N2C(=O)N1c1ccc(Cl)cc1` [XV, (5S,11aS)-2,5-Bis(4-chlorophenyl)-5,6,11,11a-tetrahydro-1H-imidazo[1’,5’:1,6]pyrido[3,4-b]indole-1,3(2H)-dione], the inhibition at 50 µM in assay [1] turned out to be 33%.

As to `CCN1C(=O)[C@H]2Cc3c([nH]c4ccccc34)[C@@H](c3ccc(Cl)cc3)N2C1=O` [V, (5R,11aR)-2-Ethyl-5-(4-chlorophenyl)-5,6,11,11a-tetrahydro-1H-imidazo[1’,5’:1,6]pyrido[3,4-b]indole-1,3(2H)-dione], in assay [1], the IC50 is 1100 nM and the inhibition at 50 µM came out at 85%.

`COC(=O)[C@@H]1Cc2c([nH]c3ccccc23)[C@@H](c2ccc(Cl)cc2)N1C(=O)CCl` [XX, Methyl (1R,3S)-1-(4-chlorophenyl)-2-(chloroacetyl)-2,3,4,9-tetrahydro-1H-β-carboline-3-carboxylate]: the inhibition at 50 µM in assay [1] stood at 78%.

Turning to `CCN1C(=O)[C@H]2Cc3c([nH]c4ccccc34)[C@H](c3ccc(Cl)cc3)N2C1=O` [VI, (5S,11aR)-2-Ethyl-5-(4-chlorophenyl)-5,6,11,11a-tetrahydro-1H-imidazo[1’,5’:1,6]pyrido[3,4-b]indole-1,3(2H)-dione], the inhibition at 50 µM in assay [1] stood at 47%.

For the molecule `O=C1[C@@H]2Cc3c([nH]c4ccccc34)[C@@H](c3ccc(Cl)cc3)N2C(=O)N1c1ccc(Cl)cc1` [XVI, (5R,11aS)-2,5-Bis(4-chlorophenyl)-5,6,11,11a-tetrahydro-1H-imidazo[1’,5’:1,6]pyrido[3,4-b]indole-1,3(2H)-dione], in assay [1], the midpoint of inhibition, the IC50, lay at 1090 nM and the inhibition at 50 µM is 84%.

With `COC(=O)[C@@H]1Cc2c([nH]c3ccccc23)[C@@H](c2ccc(Cl)cc2)N1` [IV, Methyl (1R,3S)-1-(4-chlorophenyl)-2,3,4,9-tetrahydro-1H-β-carboline-3-carboxylate], in assay [1], the inhibition at 50 µM is 48%.

As to `CC(C)(C)N1C(=O)[C@@H]2Cc3c([nH]c4ccccc34)[C@H](c3ccc(Cl)cc3)N2C1=O` [XI, (5S,11aS)-2-tert-Butyl-5-(4-chlorophenyl)-5,6,11,11a-tetrahydro-1H-imidazo[1’,5’:1,6]pyrido[3,4-b]indole-1,3(2H)-dione], the inhibition at 50 µM in assay [1] was 20%.

As to `CC(C)(C)N1C(=O)[C@H]2Cc3c([nH]c4ccccc34)[C@H](c3ccc(Cl)cc3)N2C1=O` [X, (5S,11aR)-2-tert-Butyl-5-(4-chlorophenyl)-5,6,11,11a-tetrahydro-1H-imidazo[1’,5’:1,6]pyrido[3,4-b]indole-1,3(2H)-dione], in assay [1], the inhibition at 50 µM came out at 54%.

For `COC(=O)[C@@H]1Cc2c([nH]c3ccccc23)[C@H](c2ccc(Cl)cc2)N1C(=O)CCl` [XIX, Methyl (1S, 3S)-1-(4-chlorophenyl)-2-(chloroacetyl)-2,3,4,9-tetrahydro-1H-b-carboline-3-carboxylate], the “% cGMP inhibition (50 μM)” value in assay [1] (PDE5, compound at 50 μM, triplicate, TAMRA-cGMP substrate) amounted to 6%.

For the molecule `COC(=O)[C@H]1Cc2c([nH]c3ccccc23)[C@H](c2ccc(Cl)cc2)N1C(=O)CCl` [XVIII, Methyl (1S,3R)-1-(4-chlorophenyl)-2-(chloroacetyl)-2,3,4,9-tetrahydro-1H-β-carboline-3-carboxylate], the inhibition at 50 µM in assay [1] is 6%.

For `COC(=O)[C@@H]1Cc2c([nH]c3ccccc23)[C@H](c2ccc(Cl)cc2)N1` [III, Methyl (1S,3S)-1-(4-chlorophenyl)-2,3,4,9-tetrahydro-1H-β-carboline-3-carboxylate], the inhibition at 50 µM in assay [1] was determined as 9%.

Regarding `CCN1C(=O)[C@@H]2Cc3c([nH]c4ccccc34)[C@H](c3ccc(Cl)cc3)N2C1=O` [VII, (5S,11aS)-2-Ethyl-5-(4-chlorophenyl)-5,6,11,11a-tetrahydro-1H-imidazo[1’,5’:1,6]pyrido[3,4-b]indole-1,3(2H)-dione], in assay [1], the inhibition at 50 µM amounted to 30%.

Take `CC(C)(C)N1CC(=O)N2[C@H](c3ccc(Cl)cc3)c3[nH]c4ccccc4c3C[C@H]2C1=O` [XXVIII, (6R,12aS)-2-tert-Butyl-6-(4-chlorophenyl)-2,3,6,7,12,12a-hexahydropyrazino[1’,2’:1,6]pyrido[3,4-b]indole-1,4-dione]: in assay [1], the inhibition at 50 µM was found to be 55%.

`CC(C)(C)N1CC(=O)N2[C@H](c3ccc(Cl)cc3)c3[nH]c4ccccc4c3C[C@@H]2C1=O` [XXV, (6R,12aR)-2-tert-Butyl-6-(4-chlorophenyl)-2,3,6,7,12,12a-hexahydropyrazino[1’,2’:1,6]pyrido[3,4-b]indole-1,4-dione]: in assay [1], the inhibition at 50 µM was found to be 55%.
